Laboratory results published in PMC5321513 (Structure (London, England : 1993), 2017).
Where a SMILES comes first, the peptide text is derived from it. [ ]: non-standard residue; d: D form. pS = N[C@@H](COP(=O)(O)O)C(=O)O

Legend:
14-3-3 dimer = assay: Affinity of pHSPB6 dimer to the 14-3-3 dimer; assay type: binding, human; settings: Discussion
14-3-3ζ = settings: ref Sluchanko et al., 2011; cited from earlier work
14-3-3 = settings: in vitro; ref Sudnitsyna et al., 2012; cited from earlier work
14-3-3γ = target: T1, 14-3-3γ (Homo sapiens, UniProt P61981); assay: Isothermal titration calorimetry; assay type: binding; settings: 30 °C, pH 7.6
T1 sequence (P61981 1-247): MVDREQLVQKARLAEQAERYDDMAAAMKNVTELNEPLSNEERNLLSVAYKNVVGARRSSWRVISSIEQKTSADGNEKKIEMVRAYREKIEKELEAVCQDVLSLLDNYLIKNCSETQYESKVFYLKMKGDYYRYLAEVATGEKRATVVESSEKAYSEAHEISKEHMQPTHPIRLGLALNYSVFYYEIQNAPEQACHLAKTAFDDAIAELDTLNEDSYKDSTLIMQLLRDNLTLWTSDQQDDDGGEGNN
Method in brief: (§1)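 ITC was run at 30 °C in 20 mM Tris-HCl pH 7.6 with 150 mM NaCl, 0.1 mM EDTA and 2 mM β-mercaptoethanol. 2 μl aliquots of 14-3-3 were injected into a 0.2 ml cell holding the test phosphopeptide: 44 μM peptide titrated with 0.5 mM full-length human 14-3-3γ, or 100 μM peptide titrated with 1 mM 14-3-3σ. Heat of dilution was subtracted before curve fitting. There were at least three repeats with varied concentrations.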

14-3-3σ [1] = target: T2, 14-3-3σ (Homo sapiens, UniProt P31947); assay: Isothermal titration calorimetry; assay type: binding; settings: 30 °C, pH 7.6
T2 sequence (P31947 1-231): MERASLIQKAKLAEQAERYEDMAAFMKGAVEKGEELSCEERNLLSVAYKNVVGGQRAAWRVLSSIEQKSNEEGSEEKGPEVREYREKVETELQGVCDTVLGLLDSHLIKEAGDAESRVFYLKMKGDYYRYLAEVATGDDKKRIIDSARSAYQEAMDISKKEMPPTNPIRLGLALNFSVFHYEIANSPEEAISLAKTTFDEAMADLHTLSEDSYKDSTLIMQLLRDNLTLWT
Method in brief: as §1

14-3-3σ [2] = target: T2, 14-3-3σ; assay: AEDANS fluorescence titration of pHSPB6AEDANS by 14-3-3σ; assay type: binding; settings: excitation at 336 nm, 4.2 µM pHSPB6AEDANS, 30°C
Method in brief: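 Full-length HSPB6 was phosphorylated at Ser16 by PKA in vitro and moved into 20 mM HEPES pH 7.5 with 100 mM NaCl. It was reduced with 20 mM DTT for 20 min at room temperature, desalted, then labelled with a 6-fold molar excess of 1,5-I-AEDANS (1 h room temperature, then overnight at 4 °C), reaching 90% labelling. Human 14-3-3σ(1-231) was added stepwise with 5 min equilibration at 30 °C. Excitation was 336 nm and emission was read at 488 nm. Curves were buffer-corrected and fitted to a quadratic equation.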

14-3-3σ [3] = target: T2, 14-3-3σ; assay: Fluorescence competition titration; assay type: binding; settings: equimolar concentration and 7-fold excess of phosphopeptide; 30°C

Molecule: pHSPB6: phosphorylated small heat shock protein HSPB6 (HSP20)
- apparent affinity to the 14-3-3 dimer (14-3-3 dimer): submicromolar apparent affinity
- affinity to 14-3-3ζ (14-3-3ζ): micromolar affinity

Molecule: phosphocofilin: phosphocofilin, 14-3-3 complex partner
- direct 14-3-3/phosphocofilin interaction (14-3-3): could not be confirmed in vitro

Molecule: CC(C)C[C@H](NC(=O)CNC(=O)[C@@H]1CCCN1C(=O)[C@H](CC(C)C)NC(=O)[C@@H]1CCCN1C(=O)[C@H](C)NC(=O)[C@H](COP(=O)(O)O)NC(=O)[C@H](C)NC(=O)[C@H](CCCNC(=N)N)NC(=O)[C@H](CCCNC(=N)N)NC(=O)[C@H](CC(C)C)NC(=O)[C@@H](N)Cc1c[nH]c2ccccc12)C(=O)N[C@@H](CCCCN)C(=O)O [phosphopeptide 11-23] (H-WLRRA[pS]APLPGLK-OH)
- stoichiometry of binding (ITC) (14-3-3γ): one peptide per 14-3-3 subunit
- stoichiometry of binding (ITC) (14-3-3σ [1]): one peptide per 14-3-3 subunit

Molecule: pHSPB6^AEDANS: phosphorylated full-length HSPB6 stoichiometrically labeled at its unique Cys46 residue with 1,5-I-AEDANS
- fluorescence peak shift upon titration with 14-3-3σ (14-3-3σ [2]): shifted from 486 to 479 nm
- 14-3-3σ/pHSPB6AEDANS interaction in the presence of phosphopeptide (14-3-3σ [3]): resulted in a saturable curve (Fig.2b), suggestive of a retained 14-3-3σ/pHSPB6^AEDANS interaction
